Test results as given in PubChem BioAssay AID624466 (The Scripps Research Institute Molecular Screening Center, 2012).
Screen size: about 360,000 compounds; about 5,400 (1.5%) were called active.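 Rule for the calls: active = inhibition above a per-plate cutoff, the mean inhibition of test compounds on that plate plus 3 SD (cut at about 49% in these data); inactive = the rest.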 The sample as a whole holds a higher share of actives than the screen did.

molecular target: Trace amine-associated receptor 1 (Homo sapiens) (UniProt Q96RJ0); test: human TAAR1 antagonists, primary screen, Fluo-8 calcium fluorescence, CHO RD-HGA16 cells (AID 624466); conditions: CHO RD-HGA16 TAAR1, Fluo-8 calcium fluorescence, antagonist; at 3 µM; stronger effect = higher value;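 note: 0% = DMSO plus EC80 beta-PEA response and 100% = DMSO alone without agonist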
Sequence (Q96RJ0 whole entry, looked up): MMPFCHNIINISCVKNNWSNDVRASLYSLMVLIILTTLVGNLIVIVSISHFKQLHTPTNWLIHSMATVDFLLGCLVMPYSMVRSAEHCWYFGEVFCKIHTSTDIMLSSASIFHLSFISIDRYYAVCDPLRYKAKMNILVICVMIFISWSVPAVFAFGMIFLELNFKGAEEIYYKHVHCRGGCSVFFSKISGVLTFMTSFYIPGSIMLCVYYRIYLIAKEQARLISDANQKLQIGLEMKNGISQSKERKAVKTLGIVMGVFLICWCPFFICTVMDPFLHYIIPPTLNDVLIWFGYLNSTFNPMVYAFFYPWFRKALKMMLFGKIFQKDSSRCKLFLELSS
How it was run: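 System: RD-HGA16 CHO cells with stable hTAAR1 and Gα16 | Probe or stimulus: EC80 β-phenethylamine stimulus | Dosing: 3 µM, single point | Times: Dye loading 75 min at 37 °C, then 30 min room temperature | Measured by: Fluo-8 calcium-sensitive fluorescence | Read-out basis: % inhibition of agonist calcium response | Replicates: n of 1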

inhibition, inactive:
CC(C)n1ncc2c(C(=O)Nc3ccc(CC#N)cc3)cc(C3CC3)nc21 35.5%
C[C@H](O)[C@@H]1C(=O)N2CCc3c([nH]c4ccccc34)[C@@H]2C[C@@H]1N(C)C(=O)Nc1ccc(F)cc1 -21.1%
CC(C)C(=O)Nc1ccc2c3c(cccc13)CC2 -5.92%
COc1ccc2sc(-c3ccc(S(C)(=O)=O)cc3)c(C#Cc3cncn3C)c2c1 47.9%
C[C@H](NC(=O)c1nc[nH]c1C(=O)N[C@@H](C)C(=O)OC(C)(C)C)C(=O)OC(C)(C)C 0.46%
Nc1ncnc2c1ncn2[C@@H]1O[C@H](C(=O)N[C@@H](CCc2ccccc2)C(=O)N2CCCN(Cc3cccs3)CC2)[C@@H](O)[C@H]1O 3.27%
O=C(COC(=O)Cn1cnc2ccccc2c1=O)NCC12CC3CC(CC(C3)C1)C2 -9.23%
C[C@@H]1CN([C@H](C)CO)C(=O)CCCn2cc(nn2)CO[C@H]1CN(C)C(=O)Nc1ccc(N2CCCCC2)cc1 -12.4%
C[C@@H](CN1C2=NC[C@@H](Cc3ccccc3)N2C[C@H]1Cc1ccc(O)cc1)NC(=O)CCC1CCCCC1 -6.17%
CC(=O)Nc1ccc(OCCC[n+]2cccc(C(=O)[O-])c2)cc1 10.6%
CN(CCc1ccccn1)C1CCCN(S(=O)(=O)c2ccccc2Cl)C1 (configuration not stated) -19.7%
O=C(CCl)Nc1ccc(Sc2ccc(NC(=O)CCl)cc2)cc1 21.9%
CCOC(=O)c1sc(=NC(=O)c2ccc(Br)cc2)n(C)c1C -21.9%
COc1cccc(-c2nnc(N(C)C(=O)c3ccno3)s2)c1 8.59%
CCOC(=O)N1CCC(=NNC(N)=O)CC1 5.25%
O=C1NC[C@@H](CCCCN2CCN(CCc3ccc(O)cc3)C(=O)C2=O)N(CC2CCCCC2)C1=O 3.12%
O=S(=O)(NCCc1ccccn1)c1cc(Cl)cc(Cl)c1O -19.9%
O=C(Nc1ccc(Cl)cc1)c1cccc(OC(=S)N2CCOCC2)c1 -20.4%
CC(C)(C)n1nc(C2CC2)c(Br)c1NC(=O)c1ccccc1F -16.1%
Cc1cccc(C(=O)Nc2ccc3c(c2)C(=O)N(CC(C)C)C3=O)c1 16.9%
CCCCOCC1CN(CCCC)S(=O)(=O)c2c(Oc3ccc(F)cc3)cccc2O1 (configuration not stated) 30.2%
COC(=O)c1c(-c2ccc(OC)cc2)c2c(c3c4cc(OC)ccc4n(S(=O)(=O)c4ccc(F)cc4)c13)C(=O)N(C)C2 -12.2%
Cc1cccc(NC(=O)c2ccc(S(=O)(=O)N(C)c3ccccc3)cc2)n1 27.4%
Cc1ccc2nc(-c3ccc(NC(=O)c4cccnc4)cc3)oc2c1 45.9%
COCOCCn1cc(CN2CCS(=O)(=O)N(Cc3ccc(-c4cccc(N(C)C)c4)cc3)C(CC(C)C)C2=O)nn1 (configuration not stated) 1.52%
O=C(NCc1ccccc1)[C@H]1CCCN1C(=O)[C@H]1CCCN1C(=O)N1CCOCC1 15.4%
C=CCC[C@@H](Cc1ccc(F)cc1)C(=O)OC[C@@H](C)NC(=O)[C@H](CC=C)CC(=O)N(CCO)Cc1ccccc1 46.1%
NS(=O)(=O)c1ccc(CNC(=S)NC(=O)c2ccco2)cc1 6.18%
C[C@H](CO)N1C[C@H](C)[C@@H](CN(C)C(=O)Nc2ccccc2F)OCc2cn(nn2)CCCC1=O 6.99%
FC(F)(F)c1cccc(-c2nc3ccccc3n2C(c2ccccc2)c2nc3ccccc3[nH]2)c1 (configuration not stated) 18.4%
CSc1ncc(C(=O)Nc2ccc(C)cc2C)c(C)n1 -0.22%
COc1ccc(OCC(O)CNC(=O)Nc2ccc(Cl)cc2)cc1 (configuration not stated) 12.9%
C=CCCN(Cc1ccccc1)S(=O)(=O)c1ccccc1Br 35.3%
CCCCNC(=O)CSc1nc2ccc(NC(=O)CSc3nnc(N)s3)cc2s1 14.2%
NC(=O)C1CCN(C(=O)c2ccc(F)c(S(=O)(=O)N3CCOCC3)c2)CC1 6.75%
COc1cccc(C(=O)NCCS(=O)(=O)NCC2CCCO2)c1 (configuration not stated) 4.1%
Cc1cc(N2CCN(C(=O)OC(C)(C)C)C[C@H]2C)ccc1N1CCN(Cc2ccccc2)[C@H](C)C1 8.39%
CCCC(C)NC(=O)C1CCN(C(=O)C2CC(=O)N(c3ccc(C)cc3)C2)CC1 (configuration not stated) 3.73%
CCCNC(=S)N1CCCC(c2nc3ccccc3[nH]2)C1 (configuration not stated) 1.96%
COc1cccc(N2CCN(CC(=O)Nc3ccnn3C3CCCC3)CC2)c1 10.4%
Cc1cccc(C)c1NC(=O)COC(=O)c1c(C)nn(-c2ccccc2)c1C -6.4%
O=C(C(=O)N1CCN(c2ccccc2)CC1)c1ccc2c(c1)OCO2 -15%
Cc1cccc(C(=O)OCC(=O)Nc2sccc2C(N)=O)c1C -21.5%
CC(=O)C1=C(C)N(Cc2ccc(Cl)cc2)C(=S)NC1c1ccc(F)cc1 (configuration not stated) 28.2%
CC1(C)C(=O)Nc2ccccc2N1C(=O)COC(=O)Cn1cnc2ccccc2c1=O 12.5%
CCN1C(=O)C(CC(=O)Nc2cc(C)ccc2C)SC1=Nc1ccc(S(N)(=O)=O)cc1 (configuration not stated) 6.51%
COc1ccccc1CCNS(=O)(=O)c1cn(C)nc1C -36.9%
CCCNC(=O)C1(C)CCN(Cc2csc(-c3ccc(Cl)cc3)n2)C1 (configuration not stated) -5.66%
CCc1ccc(S(=O)(=O)Nc2cc3c(cc2N2CCCCC2)n(C)c(=O)c(=O)n3C)cc1 -20.8%
C=C1C(=O)OC2C1CCC(C)=CCCC1(C)OC21 (configuration not stated) -17.7%
CN=C1SC(CC(=O)Nc2ccc(C(=O)O)cc2)C(=O)N1C (configuration not stated) -12.5%
O=C(NC1CCCC1)C1c2ccccc2OCC(=O)N1Cc1ccccc1 (configuration not stated) -5.5%
O=S1(=O)CC(N2CCN(CCO)CC2)CN1Cc1cn(Cc2ccc(Cl)cc2)nn1 (configuration not stated) -8.26%
CCCCn1c(SCC(=O)N2CCCC2=O)nc2cc(S(N)(=O)=O)ccc21 -16.1%
CCCc1cc(C(=O)Nc2ccc(Cl)cn2)cs1 -47.4%
CCCCCCCCNS(=O)(=O)CCNC1CCCCC1 -6.98%
COc1ccc(-c2[nH]ncc2CN(C)Cc2cccnc2)c(F)c1 -6.76%
COc1ccc(C(=O)Nc2cc(S(=O)(=O)N3CCCC3)ccc2Cl)cc1 2.12%
CCOC(=O)[C@]12CCCC=C1N(Cc1cccc3ccccc13)C(=O)[C@H](CC(=O)NCC13CC4CC(CC(C4)C1)C3)C2 -11.8%
CS(=O)(=O)N1CCc2cc(C(=O)Nc3ccccc3Br)ccc21 23.9%
CC1(C(=O)Nc2ccc3c(c2)OCCO3)CSCC(=O)N1CCOc1ccccc1 (configuration not stated) -7.49%
Cc1ccc(C(=O)Nc2ccc(C)c(S(=O)(=O)N(C)C)c2)s1 11.3%
NC(=O)c1nsc(C(=O)N(CC(=O)NCc2ccc(F)cc2)Cc2ccco2)c1N 10.2%
COCc1cc(N2CCN(C(=O)OC(C)(C)C)C[C@@H]2C)ccc1N1CCN(Cc2ccccc2)[C@H](C)C1 -3.16%
COc1ccc(CCNC(=O)c2ccccc2OCc2ccccc2)cc1 -1.77%
COc1ccc(C2=NS(=O)(=O)N(C)C(C(=O)N(C)Cc3ccccc3)=C2)cc1 11.5%
Fc1ccccc1C(c1nnnn1Cc1ccc2c(c1)OCO2)N1CCN(Cc2ccccc2)CC1 (configuration not stated) 8.62%
COC(=O)Nc1ccc(S(=O)(=O)Nc2cc(OC)nc(OC)n2)cc1 -1.45%
O=C(N/N=C/c1ccc(OCC2COCCO2)cc1)c1ccc(Br)cc1 (configuration not stated) 18.2%

inhibition, active:
CCN(CC)CCCC(C)n1c2nc(=O)[nH]c(=O)c-2nc2cc(Cl)ccc21 (configuration not stated) 72%
O=C(N/N=C/c1ccc(Cl)c(Cl)c1)c1ccc2nc[nH]c2c1 63.3%
COCOCCn1cc(CN2CCS(=O)(=O)N(Cc3ccc(-c4ccccc4)cc3)C(CC(C)C)C2=O)nn1 (configuration not stated) 54.1%
Cc1ccccc1NC(=O)Cc1nc(COC(=O)C(C)(C)Oc2ccc(Cl)cc2)cs1 64.8%
NS(=O)(=O)c1ccc(CCNC(=O)c2ccc(Cl)c(S(=O)(=O)N3CCCCCC3)c2)cc1 48.9%
CCOc1ccc(C(=O)NC(=S)Nc2ccc(N3CCOCC3)c(Cl)c2)cc1[N+](=O)[O-] 51.3%
COc1ccc(-c2nn(-c3ccccc3)cc2C(=O)Nc2nccs2)cc1OC 71.3%
Cc1cc(OCCCCOc2ccc(C#N)cc2)ccc1[N+](=O)[O-] 51.1%
CC(C)Oc1cc(F)ccc1-c1cc(C(=O)Nc2ccc(F)cc2)[nH]n1 68.5%
CC(=O)OCCN(CCCn1c(-c2ccncc2)nc2ccccc21)c1nc(-c2ccc(C)cc2)cs1 53.5%
COCOCCn1cc(CN2CCS(=O)(=O)N(Cc3ccc(-c4ccc(OC)cc4)cc3)C(CC(C)C)C2=O)nn1 (configuration not stated) 54.1%
CCC(=O)Oc1cccc(C(=O)Nc2ccc(-c3nnc(-c4ccco4)o3)cc2)c1 63.3%
CN(C)S(=O)(=O)N1CCC(Oc2cccc(C(=O)NCCCC3CCCC3)c2)CC1 61.1%
CCOc1ncccc1C(=O)OCC(=O)Nc1cccc(S(=O)(=O)N2CCCCCC2)c1 63.8%
COc1cc2ccccc2cc1C(=O)Nc1ccc(NC(=O)c2cccs2)cc1 58.9%
CSC(=S)N/N=C/c1c[nH]c2ccccc12 88.6%
COc1ccc(-c2nc3ccccc3c(=O)n2CCc2ccc(O)cc2)cc1 58.4%
Fc1ccc(/C=N/Nc2nc(-c3cccnc3)nc3ccccc23)cc1 55.8%
